Assay results published in ChEMBL document CHEMBL4049454, “7-Substituted 2-Nitro-5,6-dihydroimidazo[2,1-b][1,3]oxazines: Novel Antitubercular Agents Lead to a New Preclinical Candidate for Visceral Leishmaniasis” (J Med Chem, 2017).
The source made the active and inactive calls. The calls are words filed in the database; no cut-off is given here.

What was measured:
Trypanosoma cruzi = assay: […] activity against Trypanosoma cruzi infected in human MRC-5 cells by luciferase reporter gene assay; type: functional, cell-based; settings: MRC5
Outline: (§1)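 Run at LMPH as IC50 determinations. L. infantum was grown in primary peritoneal mouse macrophages and T. cruzi on human lung fibroblasts (MRC-5). Each value is the mean of at least two independent determinations, run alongside MRC-5 and macrophage cytotoxicity tests.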

[1] = test system: Mycobacterium tuberculosis; assay: Antitubercular activity against Mycobacterium tuberculosis infected in BALB/c mouse assessed as reduction in bacterial burden at 100 mg/kg, po qd administered every 5 days a week for 3 weeks; type: functional, organism-based
Outline: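 Acute infection model in BALB/c mice: dosing at 100 mg/kg daily, 5 days a week for 3 weeks, starting day 11 after infection. Read-out is CFU reduction in treated mice, usually reported as a ratio of mean CFU reduction versus mice given the reference nitroimidazole.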

[2] = Apparent permeability from apical to basolateral side in human Caco2 cells after 150 mins by LC-MS/MS analysis; type: ADME, cell-based; settings: Caco-2
[3] = Apparent permeability from basolateral to apical side in human Caco2 cells after 150 mins by LC-MS/MS analysis; type: ADME, cell-based; settings: Caco-2
Leishmania infantum = assay: Antileishmanial activity against Leishmania infantum infected in primary peritoneal mouse macrophages by luciferase reporter gene assay; type: functional; outline: as §1
[4] = Extrapolated AUCinfinity in swiss albino mouse plasma at 40 mg/kg, po by LC-MS/MS analysis

## O=[N+]([O-])c1cn2c(n1)OC(COc1ccc(OC(F)(F)F)cc1)CC2 (stereo not drawn)
Trypanosoma cruzi
  IC50: 61 nM

## C[C@]1(COCc2ccc(-c3ccc(OC(F)(F)F)cc3)cc2)CCn2cc([N+](=O)[O-])nc2O1
[1]
  Activity: Active

## C[C@]1(COc2ccc(OC(F)(F)F)cc2)Cn2cc([N+](=O)[O-])nc2O1
[2]
  Papp A→B at […]: 22.6 ×10⁻⁶ cm/s
[3]
  Papp B→A at […]: 24.7 ×10⁻⁶ cm/s

## O=[N+]([O-])c1cn2c(n1)OC(COc1ccc(-c3ccc(F)nc3)nc1)CC2 (stereo not drawn)
Leishmania infantum
  IC50: > 64000 nM

## O=[N+]([O-])c1cn2c(n1)OC(COc1ccc(-c3ccc(F)cc3)cc1)CC2 (stereo not drawn)
Trypanosoma cruzi
  IC50: 63 nM

## O=[N+]([O-])c1cn2c(n1)OC[C@@H](OCc1ccc(OC(F)(F)F)cc1)C2
[1]
  Activity: Active

## O=[N+]([O-])c1cn2c(n1)OC(COCc1ccc(-c3ccc(OC(F)(F)F)cc3)cc1)CC2 (stereo not drawn)
[4]
  AUC(0-inf): 47100 ng·h/mL
